For test [1], the species on record is Cavia porcellus. As to the kind of experiment: Inhibition of CCK-8-stimulated amylase release. Format: functional.
Test [2] addresses T1, Cholecystokinin receptor type A (Cavia porcellus, UniProt Q63931).
T1 sequence (Q63931 whole entry): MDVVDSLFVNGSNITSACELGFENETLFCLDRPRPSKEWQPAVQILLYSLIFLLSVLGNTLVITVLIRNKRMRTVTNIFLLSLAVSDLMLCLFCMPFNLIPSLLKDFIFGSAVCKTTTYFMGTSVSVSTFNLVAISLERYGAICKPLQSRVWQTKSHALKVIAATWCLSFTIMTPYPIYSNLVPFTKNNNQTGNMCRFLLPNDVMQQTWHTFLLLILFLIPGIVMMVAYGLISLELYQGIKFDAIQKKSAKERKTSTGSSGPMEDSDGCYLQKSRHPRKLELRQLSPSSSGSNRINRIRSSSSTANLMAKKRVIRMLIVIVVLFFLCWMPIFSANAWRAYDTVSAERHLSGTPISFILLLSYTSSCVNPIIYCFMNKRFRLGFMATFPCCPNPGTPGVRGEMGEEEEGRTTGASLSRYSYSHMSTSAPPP
Put plainly: Inhibition of [125I]Bolton-Hunter CCK-8 binding to cholecystokinin type A receptor in guinea pig pancreatic membranes. Type of test: cell membranes.

For test [3], the species on record is Cavia porcellus. Put plainly: The compound was tested for the inhibition of CCK-8-stimulated amylase release. Type of test: functional. Put shortly: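 Amylase release was stimulated with CCK-8 at 3 × 10⁻¹⁰ M as the reference concentration, following a published procedure. Inhibition by test compounds gave IC50 values.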

We go through 39 compounds from ChEMBL document CHEMBL1125805, “Cholecystokinin antagonists: (R)-tryptophan-based hybrid antagonists of high affinity and selectivity for CCK-A receptors” (J Med Chem, 1991).

Broadly, the IC50 is the midpoint of a concentration-inhibition curve. A lower IC50 goes with higher potency. As for `CCCCCN(CCCCC)C(=O)[C@@H](CCC(=O)O)NC(=O)c1cc(O)c2cccc(O)c2n1`, the IC50 in test [1] turned out to be 106 nM; in test [2] it was 7 nM.

In the case of `CCCCCN(CCCCC)C(=O)[C@@H](Cc1c[nH]c2ccccc12)NC(=O)c1cnc2ccccc2c1`, in test [1], the IC50 worked out at 43 nM.

For `CCCCCN(CCCCC)C(=O)[C@@H](CC1C(=O)Nc2ccccc21)NC(=O)c1cnc2ccccc2c1` (some centres not stated), the figures for the IC50 in test [1] and in test [2] were 62 nM and 46 nM, respectively.

Turning to `CCCCCN(CCCCC)C(=O)[C@@H](Cc1c[nH]c2ccccc12)NC(=O)c1cc(O)c2ccccc2n1`, the IC50 in test [1] was determined as 110 nM; in test [2], 51 nM.

Regarding `CCCCCN(CCCCC)C(=O)[C@H](Cc1c[nH]c2ccccc12)NC(=O)c1cc2ccccc2[nH]1`, the IC50 in test [1] is < 30000 nM; in test [2], 520 nM.

Consider `CCCCCN(CCCCC)C(=O)[C@@H](Cc1c[nH]c2ccccc12)NC(=O)c1ccc(Cl)cc1`, for which the IC50 in test [1] was < 10000 nM; in test [2], 370 nM.

As for `CCCCCN(CCCCC)C(=O)C(Cc1c[nH]c2ccc(OCc3ccccc3)cc12)NC(=O)c1cnc2ccccc2c1` (configuration not stated), the IC50 in test [1] is < 100000 nM.

In the case of `C[C@H](NC(=O)[C@@H](Cc1c[nH]c2ccccc12)NC(=O)c1cnc2ccccc2c1)c1ccccc1`, the IC50 in test [2] was 180 nM.

In the case of `CCCCCN(CCCCC)C(=O)[C@@H](Cc1c[nH]c2ccccc12)NC(=O)c1ccc[nH]1`, in test [1], the concentration for half-maximal inhibition (IC50) is > 100000 nM.

In the case of `CCCCCN(CCCCC)C(=O)[C@H](Cc1c[nH]c2ccccc12)NC(=O)c1cnc2ccccc2c1`, in test [1], the IC50 is < 100000 nM.

Turning to `CCCCCN(CCCCC)C(=O)[C@@H](Cc1c[nH]c2ccccc12)NC(=O)c1ccc(Cl)c(Cl)c1`, the concentration for half-maximal inhibition (IC50) in test [1] worked out at 2500 nM; in test [2], 190 nM.

Regarding `CCCCCN(CCCCC)C(=O)[C@@H](Cc1c[nH]c2ccc(O)cc12)NC(=O)c1cnc2ccccc2c1`, the concentration for half-maximal inhibition (IC50) in test [1] worked out at 27 nM; in test [2], 11 nM.

With `CCCCCN(CCCCC)C(=O)[C@@H](Cc1c[nH]c2ccccc12)NC(=O)c1cc2cc(F)ccc2[nH]1`, the IC50 is < 100000 nM in test [1] and 155 nM in test [2].

Consider `CCCCCN(CCCCC)C(=O)[C@@H](Cc1c[nH]c2ccccc12)NC(=O)c1cc2ccccc2cn1`, for which the half-maximal inhibitory concentration (IC50) in test [1] is < 100000 nM; in test [2] it was 880 nM.

As for `CCCCCN(CCCCC)C(=O)[C@@H](Cc1c[nH]c2ccccc12)NC(=O)c1c[nH]c2ccccc12`, the IC50 is < 10000 nM in test [1] and 430 nM in test [2].

For the compound `CCOC(=O)CN(Cc1ccccc1)C(=O)[C@@H](Cc1c[nH]c2ccccc12)NC(=O)c1cnc2ccccc2c1`, the 50% inhibitory concentration (IC50) in test [2] is 400 nM.

In the case of `CCCCCN(CCCCC)C(=O)[C@H](Cc1c[nH]c2ccccc12)NC(=O)Nc1ccc(Cl)cc1`, the IC50 in test [2] is > 10000 nM.

Take `CCCCCN(CCCCC)C(=O)[C@@H](Cc1c[nH]c2ccccc12)NC(=O)c1ccc2cccc(O)c2n1`: the values for the half-maximal inhibitory concentration (IC50) in test [1] and in test [2] were < 100000 nM and 390 nM, respectively.

`CCCCCN(CCCCC)C(=O)[C@@H](Cc1c[nH]c2ccccc12)NC(=O)Nc1cccc(C)c1`: the IC50 in test [1] was > 30000 nM; in test [2], 1100 nM.

In turn, `CN(Cc1ccccc1)C(=O)[C@@H](Cc1c[nH]c2ccccc12)NC(=O)c1cnc2ccccc2c1` yielded an IC50 in test [2] of 600 nM.

For `CCCCCN(CCCCC)C(=O)[C@@H](Cc1c[nH]c2ccccc12)NC(=O)c1cccc2ccccc12`, the figures for the IC50 in test [1] and in test [2] were < 30000 nM and 500 nM, respectively.

As to `CCCCCN(CCCCC)C(=O)[C@@H](Cc1c[nH]c2ccccc12)NC(=O)c1ccc2cc(O)ccc2c1`, in test [1], the midpoint of inhibition, the IC50, lay at 100000 nM.

In the case of `C[C@@H](NC(=O)[C@@H](Cc1c[nH]c2ccccc12)NC(=O)c1cnc2ccccc2c1)c1ccccc1`, the concentration for half-maximal inhibition (IC50) in test [3] is > 10000 nM; in test [2], 810 nM.

As to `CCCCCN(CCCCC)C(=O)[C@H](Cc1c[nH]c2ccccc12)NC(=O)Nc1cccc(C)c1`, the results for the IC50 in test [1] and in test [2] were < 100000 nM and 1500 nM, respectively.

Consider `CCCCCN(CCCCC)C(=O)[C@@H](Cc1c[nH]c2ccccc12)NC(=O)Nc1ccc(Cl)cc1`, for which, in test [2], the IC50 was 4200 nM.

For the compound `CCCCCN(CCCCC)C(=O)[C@@H](Cc1c(Sc2ccccc2[N+](=O)[O-])[nH]c2ccccc12)NC(=O)c1cnc2ccccc2c1`, the half-maximal inhibitory concentration (IC50) in test [1] is < 100000 nM.

In the case of `CCCCCN(CCCCC)C(=O)[C@H](Cc1c[nH]c2ccccc12)NC(=O)c1ccc(Cl)c(Cl)c1`, the IC50 in test [1] was > 30000 nM; in test [2], 670 nM.

For `CCCCCN(CCCCC)C(=O)[C@@H](Cc1c[nH]c2ccccc12)NC(=O)/C=C/c1cccnc1`, the IC50 in test [1] was < 100000 nM; in test [2], > 1000 nM.

Consider `CCCCCN(CCCCC)C(=O)[C@@H](Cc1c[nH]c2ccccc12)NC(=O)c1ccc2ccccc2c1`, for which the figures for the IC50 in test [1] and in test [2] were 360 nM and 29 nM, respectively.

For `CCCCCN(CCCCC)C(=O)[C@H](Cc1c[nH]c2ccccc12)NC(=O)Nc1ccc(C)cc1`, in test [2], the IC50 was > 10000 nM.

Take `CCCCCN(CCCCC)C(=O)[C@H](Cc1c[nH]c2ccc(F)cc12)NC(=O)c1cnc2ccccc2c1`: the half-maximal inhibitory concentration (IC50) is > 100000 nM in test [1] and 48 nM in test [2].

Consider `CCCCCN(CCCCC)C(=O)[C@H](Cc1c[nH]c2ccccc12)NC(=O)c1ccc(Cl)cc1`, for which the IC50 was < 30000 nM in test [1] and 475 nM in test [2].

In turn, `CCCCCN(CCCCC)C(=O)[C@@H](Cc1c[nH]c2ccccc12)NC(=O)c1cc(O)c2cccc(O)c2n1` had an IC50 in test [1] of 46 nM.

As for `CCCCCN(CCCCC)C(=O)[C@@H](Cc1c[nH]c2ccccc12)NC(=O)c1cccnc1`, the half-inhibitory concentration (IC50) in test [1] was > 100000 nM; in test [2], 14600 nM.

On to `CCCCCN(CCCCC)C(=O)[C@@H](Cc1c[nH]c2ccccc12)NC(=O)c1ccc2ccccc2n1`, for which the half-maximal inhibitory concentration (IC50) in test [1] was found to be 1300 nM; in test [2], 120 nM.

In turn, `CCCCCN(CCCCC)C(=O)[C@@H](Cc1c[nH]c2ccccc12)NC(=O)c1cc2ccccc2[nH]1` gave an IC50 in test [1] of 670 nM.

For the compound `CCCCCN(CCCCC)C(=O)[C@@H](Cc1c[nH]c2ccccc12)NC(=O)c1ccc2ncccc2c1`, the concentration for half-maximal inhibition (IC50) is < 10000 nM in test [1] and 239 nM in test [2].

Regarding `CCCCCN(CCCCC)C(=O)[C@@H](Cc1c[nH]c2ccccc12)NC(=O)c1nccc2ccccc12`, in test [1], the IC50 was > 100000 nM.

Turning to `O=C(N[C@@H](Cc1c[nH]c2ccccc12)C(=O)O)c1ccc(Cl)cc1` [BENZOTRIPT], the IC50 in test [2] is > 100000 nM.
